Legend:
[1] = biological target: T1, 5-hydroxytryptamine receptor 1A (Rattus norvegicus, UniProt P19327); test: In vitro displacement of [3H]8-OH-DPAT binding to rat hippocampal 5-hydroxytryptamine 1A receptor; assay type: tissue-based, Hippocampus
T1 sequence (P19327 whole entry): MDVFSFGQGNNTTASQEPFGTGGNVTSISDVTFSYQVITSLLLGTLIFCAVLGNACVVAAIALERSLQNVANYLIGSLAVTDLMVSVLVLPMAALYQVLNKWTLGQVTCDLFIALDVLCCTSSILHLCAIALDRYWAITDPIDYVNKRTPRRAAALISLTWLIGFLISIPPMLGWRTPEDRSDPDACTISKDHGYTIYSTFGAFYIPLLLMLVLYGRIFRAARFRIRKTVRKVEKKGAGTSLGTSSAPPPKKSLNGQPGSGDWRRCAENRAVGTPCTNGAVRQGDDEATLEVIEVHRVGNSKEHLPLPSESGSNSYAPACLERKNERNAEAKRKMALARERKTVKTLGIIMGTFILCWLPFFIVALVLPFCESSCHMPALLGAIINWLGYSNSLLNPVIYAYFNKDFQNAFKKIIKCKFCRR

[2] = biological target: T2, D(2) dopamine receptor (Homo sapiens, UniProt P14416); test: Displacement of [3H]raclopride from human Dopamine receptor D2A
T2 sequence (P14416 whole entry): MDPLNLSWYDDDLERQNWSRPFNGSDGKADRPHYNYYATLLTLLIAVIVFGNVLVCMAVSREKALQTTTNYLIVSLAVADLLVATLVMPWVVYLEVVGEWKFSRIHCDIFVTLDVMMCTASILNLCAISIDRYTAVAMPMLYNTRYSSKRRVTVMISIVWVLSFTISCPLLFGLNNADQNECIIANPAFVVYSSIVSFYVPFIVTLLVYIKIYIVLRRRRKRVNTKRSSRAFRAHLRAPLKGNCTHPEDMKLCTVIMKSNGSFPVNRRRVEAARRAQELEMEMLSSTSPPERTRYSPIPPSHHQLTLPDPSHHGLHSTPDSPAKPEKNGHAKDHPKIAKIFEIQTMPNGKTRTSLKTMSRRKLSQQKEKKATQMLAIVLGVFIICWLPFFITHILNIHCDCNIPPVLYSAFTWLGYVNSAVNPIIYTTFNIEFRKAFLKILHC

[3] = biological target: T3, D(1A) dopamine receptor (Rattus norvegicus, UniProt P18901); test: Affinity for dopamine receptor D1 binding measured by competition against [3H]-SCH- 23390 to rat striatal membrane; set-up: species or system Striatum
T3 sequence (P18901 whole entry): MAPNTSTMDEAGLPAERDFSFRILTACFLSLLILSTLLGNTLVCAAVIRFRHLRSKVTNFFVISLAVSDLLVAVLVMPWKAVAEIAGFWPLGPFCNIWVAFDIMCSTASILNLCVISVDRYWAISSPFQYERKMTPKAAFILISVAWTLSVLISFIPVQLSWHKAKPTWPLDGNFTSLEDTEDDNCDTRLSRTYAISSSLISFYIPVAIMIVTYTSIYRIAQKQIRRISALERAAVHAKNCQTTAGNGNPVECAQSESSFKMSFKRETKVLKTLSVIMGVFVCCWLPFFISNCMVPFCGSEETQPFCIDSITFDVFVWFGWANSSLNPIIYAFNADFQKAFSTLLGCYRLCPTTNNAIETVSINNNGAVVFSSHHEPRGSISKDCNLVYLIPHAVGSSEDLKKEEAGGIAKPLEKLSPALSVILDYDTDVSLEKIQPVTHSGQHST
Method in brief: (§1)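 Radioligand displacement analysed with a one-site model. D1 sites come from rat striatum and are labelled with [3H]SCH23390. D2A is the cloned human receptor expressed in Ltk- cells and labelled with [3H]raclopride. Ki is the mean ± standard error of n = 2–3 experiments.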

[4] = biological target: T3, D(1A) dopamine receptor
[5] = biological target: T2, D(2) dopamine receptor; test: Displacement of [3H]-raclopride fromd human Dopamine receptor D2A expressed in LtK- cells; assay type: cell-based; method in brief: as §1
[6] = test system: Rattus norvegicus; test: In vivo accumulation of DOPA in percent of saline control was determined in limbic forebrain of reserpine pretreated rat at dose of 3.2 uM/kg; assay type: functional
Method in brief: (§2)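 Rats get reserpine 5 mg/kg sc 18–20 h beforehand. A single dose of test drug is given. NSD1015 (117 mg/kg sc) is injected 30 min after drug to block decarboxylase. 5-HTP or DOPA accumulation is measured in limbic forebrain, striatum and cortex and expressed as percent of saline controls, mean ± SEM, n = 2–4. Statistics use one-way ANOVA with Fisher's PLSD.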

[7] = test system: Rattus norvegicus; test: In vivo accumulation of DOPA in percent of saline control was determined in striatum of reserpine pretreated rat at dose of 3.2 uM/kg; assay type: functional; method in brief: as §2
[8] = test system: Rattus norvegicus; test: In vivo accumulation of 5HTP in percent of saline control was determined in limbic forebrain of reserpine pretreated rat at dose of 3.2 uM/kg; assay type: functional; method in brief: as §2
[9] = test system: Rattus norvegicus; test: In vivo accumulation of 5HTP in percent of saline control was determined in striatum of reserpine pretreated rat at dose of 3.2 uM/kg; assay type: functional; method in brief: as §2
[10] = test system: Rattus norvegicus; test: In vivo accumulation of 5HTP in percent of saline control was determined in cortex of reserpine pretreated rat at dose of 3.2 uM/kg; assay type: functional; method in brief: as §2
[11] = test system: Rattus norvegicus; test: In vivo accumulation of DOPA in percent of saline control was determined in cortex of reserpine pretreated rat at dose of 3.2 uM/kg; assay type: functional; method in brief: as §2
[12] = test system: Rattus norvegicus; test: In vivo accumulation of DOPA in percent of saline control was determined in limbic forebrain of reserpine pretreated rat at a dose of 3.3 uM/kg; assay type: functional; method in brief: as §2
[13] = test system: Rattus norvegicus; test: In vivo accumulation of DOPA in percent of saline control was determined in striatum of reserpine pretreated rat at a dose of 3.3 uM/kg; assay type: functional; method in brief: as §2
[14] = test system: Rattus norvegicus; test: In vivo accumulation of 5HTP in percent of saline control was determined in limbic forebrain of reserpine pretreated rat at a dose of 3.3 uM/kg; assay type: functional; method in brief: as §2
[15] = test system: Rattus norvegicus; test: In vivo accumulation of 5HTP in percent of saline control was determined in striatum of reserpine pretreated rat at a dose of 3.3 uM/kg; assay type: functional; method in brief: as §2
[16] = test system: Rattus norvegicus; test: In vivo accumulation of 5HTP in percent of saline control was determined in cortex of reserpine pretreated rat at a dose of 3.3 uM/kg; assay type: functional; method in brief: as §2
[17] = test system: Rattus norvegicus; test: In vivo accumulation of DOPA in percent of saline control was determined in cortex of reserpine pretreated rat at a dose of 3.3 uM/kg; assay type: functional; method in brief: as §2
[18] = test system: Rattus norvegicus; test: In vivo accumulation of DOPA in percent of saline control was determined in limbic forebrain of reserpine pretreated rat at a dose of 2.9 uM/kg; assay type: functional
Method in brief: (§3)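 Reserpine 5 mg/kg sc given 18–20 h before. Single test dose given; 30 min later decarboxylase inhibited with NSD1015 (117 mg/kg sc). 5-HTP or DOPA accumulation measured in limbic forebrain, striatum and cortex, expressed as percent of saline controls (mean ± SEM, n = 2–4). Saline-control DOPA levels given in ng/g tissue. One-way ANOVA with Fischer's PLSD, p < 0.05.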

[19] = test system: Rattus norvegicus; test: In vivo accumulation of DOPA in percent of saline control was determined in striatum of reserpine pretreated rat at a dose of 2.9 uM/kg; assay type: functional; method in brief: as §3
[20] = test system: Rattus norvegicus; test: In vivo accumulation of 5HTP in percent of saline control was determined in striatum of reserpine pretreated rat at a dose of 2.9 uM/kg; assay type: functional; method in brief: as §3
[21] = test system: Rattus norvegicus; test: In vivo accumulation of DOPA in percent of saline control was determined in cortex of reserpine pretreated rat at a dose of 2.9 uM/kg; assay type: functional; method in brief: as §3
[22] = test system: Rattus norvegicus; test: In vivo accumulation of 5HTP in percent of saline control was determined in cortex of reserpine pretreated rat at a dose of 2.9 uM/kg; assay type: functional; method in brief: as §3
[23] = test system: Rattus norvegicus; test: In vivo accumulation of 5HTP in percent of saline control was determined in limbic forebrain of reserpine pretreated rat at a dose of 2.9 uM/kg; assay type: functional; method in brief: as §3
[24] = test system: Rattus norvegicus; test: In vivo accumulation of DOPA in percent of saline control was determined in limbic forebrain of reserpine pretreated rat at a dose of 30 uM/kg; assay type: functional; method in brief: as §2
[25] = test system: Rattus norvegicus; test: In vivo accumulation of DOPA in percent of saline control was determined in striatum of reserpine pretreated rat at a dose of 30 uM/kg; assay type: functional; method in brief: as §2
[26] = test system: Rattus norvegicus; test: In vivo accumulation of 5HTP in percent of saline control was determined in limbic forebrain of reserpine pretreated rat at a dose of 30 uM/kg; assay type: functional; method in brief: as §2
[27] = test system: Rattus norvegicus; test: In vivo accumulation of 5HTP in percent of saline control was determined in striatum of reserpine pretreated rat at a dose of 30 uM/kg; assay type: functional; method in brief: as §2
[28] = test system: Rattus norvegicus; test: In vivo accumulation of 5HTP in percent of saline control was determined in cortex of reserpine pretreated rat at a dose of 30 uM/kg; assay type: functional; method in brief: as §2
[29] = test system: Rattus norvegicus; test: In vivo accumulation of DOPA in percent of saline control was determined in cortex of reserpine pretreated rat at a dose of 30 uM/kg; assay type: functional; method in brief: as §2
[30] = test system: Rattus norvegicus; test: In vivo accumulation of DOPA in percent of saline control was determined in limbic forebrain of reserpine pretreated rat at a dose of 3.7 uM/kg; assay type: functional; method in brief: as §2
[31] = test system: Rattus norvegicus; test: In vivo accumulation of DOPA in percent of saline control was determined in striatum of reserpine pretreated rat at a dose of 3.7 uM/kg; assay type: functional; method in brief: as §2
[32] = test system: Rattus norvegicus; test: In vivo accumulation of 5HTP in percent of saline control was determined in limbic forebrain of reserpine pretreated rat at a dose of 3.7 uM/kg; assay type: functional; method in brief: as §2
[33] = test system: Rattus norvegicus; test: In vivo accumulation of 5HTP in percent of saline control was determined in cortex of reserpine pretreated rat at a dose of 3.7 uM/kg; assay type: functional; method in brief: as §2
[34] = test system: Rattus norvegicus; test: In vivo accumulation of DOPA in percent of saline control was determined in cortex of reserpine pretreated rat at a dose of 3.7 uM/kg; assay type: functional; method in brief: as §2
[35] = test system: Rattus norvegicus; test: In vivo accumulation of 5HTP in percent of saline control was determined in striatum of reserpine pretreated rat at a dose of 3.7 uM/kg; assay type: functional; method in brief: as §2
[36] = test system: Rattus norvegicus; test: In vivo accumulation of DOPA in percent of saline control was determined in cortex of reserpine pretreated rat at dose of 3.5 uM/kg; assay type: functional; method in brief: as §2
[37] = test system: Rattus norvegicus; test: In vivo accumulation of DOPA in percent of saline control was determined in limbic forebrain of reserpine pretreated rat at dose of 3.5 uM/kg; assay type: functional; method in brief: as §2
[38] = test system: Rattus norvegicus; test: In vivo accumulation of 5HTP in percent of saline control was determined in limbic forebrain of reserpine pretreated rat at dose of 3.5 uM/kg; assay type: functional; method in brief: as §2
[39] = test system: Rattus norvegicus; test: In vivo accumulation of 5HTP in percent of saline control was determined in striatum of reserpine pretreated rat at dose of 3.5 uM/kg; assay type: functional; method in brief: as §2
[40] = test system: Rattus norvegicus; test: In vivo accumulation of 5HTP in percent of saline control was determined in cortex of reserpine pretreated rat at dose of 3.5 uM/kg; assay type: functional; method in brief: as §2
[41] = test system: Rattus norvegicus; test: In vivo accumulation of DOPA in percent of saline control was determined in striatum of reserpine pretreated rat at dose of 3.5 uM/kg; assay type: functional; method in brief: as §2

Row | Structure (SMILES) | Ki [1] | Ki [2] | Ki [4] | Ki [5] | further results
1 | COc1cccc2c1-c1cccc3c1[C@@H](C2)N(C(C)C)CC3 | 375 nM | 1000 nM | – | – | Ki [3]: > 10000 nM
2 | COc1cccc2c1-c1cccc3c1[C@@H](C2)NCC3 | 8.3 nM | – | > 5000 nM | > 1000 nM | –
3 | CCCN1CCc2cccc3c2[C@H]1Cc1cccc(O)c1-3 | – | – | – | – | Accumulation [6]: 66; Accumulation [7]: 29; Accumulation [8]: 122; Accumulation [9]: 97; Accumulation [10]: 87; Accumulation [11]: 106
4 | CN1CCc2cccc3c2[C@H]1Cc1cccc(C#N)c1-3 | 41.1 nM | 183 nM | 279 nM | – | –
5 | CCc1cccc2c1-c1cccc3c1[C@@H](C2)N(C)CC3 | 4.5 nM | 79.2 nM | 270 nM | – | Accumulation [12]: 87; Accumulation [13]: 92; Accumulation [14]: 83; Accumulation [15]: 95; Accumulation [16]: 104; Accumulation [17]: 100
6 | CN1CCc2cccc3c2[C@H]1Cc1cccc(-c2ccccc2)c1-3 | 1.8 nM | 233 nM | – | – | Ki [3]: 3630 nM; Accumulation [18]: 95; Accumulation [19]: 93; Accumulation [20]: 106; Accumulation [21]: 107; Accumulation [22]: 133; Accumulation [23]: 95
7 | CC(=O)c1cccc2c1-c1cccc3c1[C@@H](C2)N(C)CC3 | 57.1 nM | – | – | 311 nM | Ki [3]: 4690 nM
8 | CC(C)N1CCc2cccc3c2[C@H]1Cc1cccc(O)c1-3 | 437 nM | – | > 10000 nM | 1010 nM | –
9 | CCCN1CCc2cccc3c2[C@H]1Cc1cccc(OC)c1-3 | 31.3 nM | – | > 5000 nM | 826 nM | Accumulation [24]: 66; Accumulation [25]: 43; Accumulation [26]: 96; Accumulation [27]: 87; Accumulation [28]: 89; Accumulation [29]: 82
10 | COc1ccccc1-c1cccc2c1-c1cccc3c1[C@@H](C2)N(C)CC3 | 26.9 nM | – | > 3000 nM | 1330 nM | –
11 | CN1CCc2cccc3c2[C@H]1Cc1cccc(C(N)=O)c1-3 | 198 nM | – | > 4000 nM | > 10000 nM | –
12 | COc1cccc2c1-c1cccc3c1[C@@H](C2)N(C)CC3 | 5.1 nM | 551 nM | 606 nM | – | –
13 | C=Cc1cccc2c1-c1cccc3c1[C@@H](C2)N(C)CC3 | 6 nM | 177 nM | – | – | Ki [3]: 720 nM
14 | Oc1cccc2c1-c1cccc3c1[C@@H](C2)NCC3 | 5.7 nM | – | 1100 nM | > 1000 nM | Accumulation [30]: 78; Accumulation [31]: 71; Accumulation [32]: 108; Accumulation [33]: 122; Accumulation [34]: 96; Accumulation [35]: 89
15 | CN1CCc2cccc3c2[C@H]1Cc1cccc(O)c1-3 | – | – | – | – | Accumulation [36]: 103; Accumulation [37]: 67; Accumulation [38]: 98; Accumulation [39]: 83; Accumulation [40]: 93; Accumulation [41]: 30
16 | Oc1cccc2c1-c1cccc3c1[C@@H](C2)N(Cc1ccccc1)CC3 | > 5000 nM | – | > 3000 nM | > 1000 nM | –
17 | CN1CCc2cccc3c2[C@H]1Cc1cccc(OS(=O)(=O)C(F)(F)F)c1-3 | 7.7 nM | 195 nM | 386 nM | – | –
18 | Cc1cccc2c1-c1cccc3c1[C@@H](C2)N(C)CC3 | 14.4 nM | 201 nM | 700 nM | – | –
19 | COc1cccc2c1-c1cccc3c1[C@@H](C2)N(Cc1ccccc1)CC3 | 3220 nM | – | > 10000 nM | > 1000 nM | –
